Test results taken from article PMC5010146 (European journal of medicinal chemistry, 2016).

Columns and labels:
15-LOX-1 [1] = target: T1, 15-LOX-1 (Homo sapiens, UniProt P16050); experiment: 15-LOX-1 enzyme inhibition, UV absorbance; format: biochemical
T1 sequence (P16050 1-662): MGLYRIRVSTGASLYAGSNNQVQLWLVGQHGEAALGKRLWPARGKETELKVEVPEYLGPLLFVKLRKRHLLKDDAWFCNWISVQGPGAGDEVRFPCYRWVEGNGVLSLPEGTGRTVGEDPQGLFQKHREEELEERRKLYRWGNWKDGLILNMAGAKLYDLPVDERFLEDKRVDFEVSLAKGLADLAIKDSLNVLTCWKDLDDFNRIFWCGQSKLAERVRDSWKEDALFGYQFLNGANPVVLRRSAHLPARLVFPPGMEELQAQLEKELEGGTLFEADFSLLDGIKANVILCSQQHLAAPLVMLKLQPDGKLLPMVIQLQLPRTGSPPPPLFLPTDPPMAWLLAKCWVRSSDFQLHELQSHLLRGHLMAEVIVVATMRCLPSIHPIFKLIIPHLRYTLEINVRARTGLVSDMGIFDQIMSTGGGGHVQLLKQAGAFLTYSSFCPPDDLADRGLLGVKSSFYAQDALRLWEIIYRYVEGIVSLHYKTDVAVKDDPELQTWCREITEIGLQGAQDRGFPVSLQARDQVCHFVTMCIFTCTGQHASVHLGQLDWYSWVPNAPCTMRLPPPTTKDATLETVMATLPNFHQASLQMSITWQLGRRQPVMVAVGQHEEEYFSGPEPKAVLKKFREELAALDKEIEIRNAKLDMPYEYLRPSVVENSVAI

[2] = target: T2, human 15-lipoxygenase-1 (15-LOX-1) (Homo sapiens, UniProt P16050); experiment: Michaelis-Menten enzyme kinetics analysis of 15-LOX-1 inhibition; format: biochemical; conditions: Lineweaver-Burk: Km increases, Vmax constant
T2 sequence (P16050 1-662): T1 sequence (P16050 1-662)

HT-22 cells [3] = experiment: Glutamate-induced cell death, xCELLigence impedance and MTT; format: cell-based
HT-22 cells [4] = experiment: Glutamate-induced lipid peroxidation, BODIPY staining, FACS; format: cell-based; conditions: 1 μM, 16 h after initiation of glutamate challenge
Summary of the method: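 HT-22 cells were seeded at 5x10^4 per well, left overnight, then exposed to 4 mM glutamate with or without test compound (10 µM) or 1 µM reference inhibitor for 6–7 h or 14–16 h. Staining used BODIPY 581/591 C11 (2 µM final, 1 h, 37°C). The red-to-green fluorescence shift was read by FACS at 488 nm excitation. At least three independent experiments, triplicates.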

15-LOX-1 [5] = conditions: mouse, transient cerebral ischemia; cited from earlier work

With `CCCCNC(=O)c1cc(-c2ccc(Cl)cc2)sc1N` [Compound 3l, 2-amino-N-butyl-5-(4-chlorophenyl)thiophene-3-carboxamide] the “inhibitory potency in words” value (15-LOX-1 [1]) was “inactive”.
For `CCCCNC(=O)c1cc(-c2ccc(Br)cc2)sc1N` [Compound 3m, 2-amino-5-(4-bromophenyl)-N-butylthiophene-3-carboxamide], the “inhibitory potency in words” value (15-LOX-1 [1]) was “inactive”.
For `CCCCNC(=O)c1cc(Cc2ccccc2)sc1N` [Compound 3n, 2-amino-5-benzyl-N-butylthiophene-3-carboxamide], the “inhibitory potency in words” value (15-LOX-1 [1]) was “inactive”.
For `CCCCNC(=O)c1cc(-c2ccccc2)sc1N` [Compound A9, 2-amino-N-butyl-5-phenylthiophene-3-carboxamide], the “mechanism of 15-LOX-1 inhibition” value [2] was “competitive inhibition” and the “time of addition after glutamate challenge at which cells were still protected” value (HT-22 cells [3]; post-treatment 5 and 10 μM, added 2-8 h after glutamate) was “up to 8 h”.
In the case of `c1ccc2c(c1)SCc1c-2[nH]c2ccccc12` [PD-146176], the “effect on boost of lipid peroxides” value (HT-22 cells [4]) is listed as “significantly attenuated”, the “protection against glutamate toxicity compared with ThioLox” value (HT-22 cells [3]; 1 μM) is listed as “Comparable results” and the “effect on infarct size” value (15-LOX-1 [5]) is listed as “significantly reduced the infarct size”.
